Screening results (PubChem BioAssay)
Only some compounds are listed: those with a hit (about 2% of all), similar ones and a draw of the others.
TPT1 inh – Candida albicans TPT1 enzyme inhibitors, primary screen, biochemical, fluorescence polarization; AID 1962, 2009; recombinant caTPT1, FP RNA substrate dephosphorylation; inhibition, % at 5 µM; 300,000 compounds, 0.81% hits; tRNA 2'-phosphotransferase TPT1 (Candida albicans SC5314);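 active = inhibition above the mean of all tested compounds plus 3 SD, set per screening campaign, cut at about 24% in these data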;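 also: plate controls were DMSO alone for no effect and ferristatin control at 100 nM for full effect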
ATG4B inh – ATG4B protease inhibitors, primary screen, biochemical, fluorescence, uHTS; Cysteine protease ATG4B (Homo sapiens), Q9Y4P1; ATG4B cleavage of LC3-PLA2, NBD-HPC fluorescence, 1 h; inhibition, % at 8.33 µM; 340,000 compounds, 0.51% hits; AID 504462, 2011; in the data active = inhibition above about 40%
HNF4A DNA FP – change in binding of human HNF4A to DNA, primary screen, biochemical, fluorescence polarization, FITC-DNA. Hepatocyte nuclear factor 4-alpha (Homo sapiens), P41235. 1 h. activity change, % at 10 µM. 360,000 compounds, 0.3% hits; in the data active = activity change above about 30%, passing the limit was not always enough
Rpn11 inh – Rpn11 (PSMD14) deubiquitinase inhibitors, primary screen, biochemical, fluorescence polarization, uHTS; 26S proteasome non-ATPase regulatory subunit 14 (Homo sapiens), O00487; human 26S proteasome, Ub4-pepOG fluorescence polarization; 20S core pre-blocked with epoxomicin; inhibition, % at 20 µM; 360,000 compounds, 0.59% hits;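 active = inhibition at 20 µM, scaled to each plate's controls, above about 33%, limit read from the data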
Target sequence (O00487 whole entry, looked up): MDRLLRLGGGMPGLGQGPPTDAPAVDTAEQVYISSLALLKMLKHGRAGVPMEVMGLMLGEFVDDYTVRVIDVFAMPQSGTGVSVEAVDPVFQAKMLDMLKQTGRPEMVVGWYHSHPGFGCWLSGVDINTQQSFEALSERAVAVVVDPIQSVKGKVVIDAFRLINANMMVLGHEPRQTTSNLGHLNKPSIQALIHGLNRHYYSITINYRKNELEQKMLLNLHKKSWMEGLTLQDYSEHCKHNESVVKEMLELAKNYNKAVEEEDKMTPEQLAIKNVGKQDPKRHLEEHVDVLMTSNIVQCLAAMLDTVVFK
SENP1 inh – human SENP1 catalytic domain inhibitors, primary screen, biochemical, FRET, uHTS; 360,000 compounds, 0.21% hits; inhibition, % at 10 µM; Sentrin-specific protease 1 (Homo sapiens), Q9P0U3; recombinant SENP1 catalytic domain, CyPet-SUMO1-YPet FRET cleavage;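 active = inhibition at least 30% at 10 µM, raw YFP signal under a set limit, fluorescence ratio 0.5 to 1.5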;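 also: 0% = enzyme with DMSO and 100% = no enzyme wells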
Target sequence (Q9P0U3 419-644 limits assumed): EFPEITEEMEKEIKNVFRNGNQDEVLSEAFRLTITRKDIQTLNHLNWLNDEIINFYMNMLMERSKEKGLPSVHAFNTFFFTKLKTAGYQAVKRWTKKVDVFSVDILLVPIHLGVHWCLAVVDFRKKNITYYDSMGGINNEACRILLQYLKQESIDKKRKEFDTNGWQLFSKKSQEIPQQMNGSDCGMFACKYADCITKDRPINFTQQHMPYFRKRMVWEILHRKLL
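Material: hSENP1 catalytic domain, recombinant; medium: Tris pH 8 with BME, BSA, NP40 and catalase; compound: single concentration of 10 µM compound, 0.5% DMSO final; technique: FRET read of cyan and yellow fluorescence; timing: 50 min enzyme reaction, room temperature, light-protected; reagent: SFCypet-SUMO1-SFYpet substrate at 25 nM; control set: no-enzyme low, enzyme-DMSO high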
CSN deneddyl inh – inhibitors of CSN-mediated cullin deneddylation, primary screen, biochemical, fluorescence polarization, uHTS | COP9 signalosome complex subunit 5 (Homo sapiens), Q92905 | Purified CSN, SCF-Nedd8-OG deneddylation | inhibition, % at 12.5 µM | 360,000 compounds, 0.38% hits | AID 651999, 2013;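 active = pattern-corrected inhibition above about 35%, with an unprinted fluorescence ratio check between 0.5 and 1.5, limit read from the data, passing the limit was not always enough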;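 also: 0% = enzyme with substrate and 100% = substrate without enzyme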
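Assay system: purified human Csn5 enzyme expressed in HEK293T cells; measure: % inhibition; also added: SCFSkp2-Nedd8OG substrate at 10 nM final; technique: fluorescence polarization; times: reaction 90 min, room temperature; medium: Tris buffer pH 7.5, NaCl, DTT, Tween-20, trehalose, ovalbumin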
CSN deneddyl val – Csn5 deneddylation inhibitors, confirmation, biochemical, fluorescence polarization, single concentration, SCF-Nedd8OG substrate | shares compounds with CSN deneddyl inh | Csn5 deneddylation of SCF-Nedd8OG, 90 min | inhibition, % at 16.6 µM | 540 compounds, 62% hits | AID 720654, 2013; in the data active = inhibition above about 50%;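 also: 0% = DMSO with enzyme and 100% = no enzyme wells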
MMP2 cntr CSN – MMP-2 protease inhibition counter-screen, confirmation, counter-screen for CSN deneddylation inhibitor project, biochemical, fluorescence, single concentration. recombinant MMP-2, FRET substrate fluorescence, 60 min. inhibition, % at 16.6 µM. shares compounds with CSN deneddyl inh. AID 720655, 2013. 540 compounds, 33% hits;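 active = corrected plate-normalized z-score of 5 or more, or -5 or less, or inhibition of 15% or more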;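 also: plate controls were DMSO wells with enzyme for no effect and buffer wells lacking MMP-2 for full effect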
Thrombin cntr – counter-screen for CSN deneddylation inhibitors: bovine thrombin inhibition. AID 720656. shares compounds with CSN deneddyl inh. 540 compounds, 49% hits. bovine thrombin cleavage of Ub4-pepOG, fluorescence polarization. inhibition, % at 16.6 µM;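 active = inhibition at or above a set limit, with a fluorescence interference ratio between 0.5 and a set maximum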
The depositor's hits bear a star; / = no result shown; ! = not confirmed by another sample.

SMILES	TPT1 inh	ATG4B inh	HNF4A DNA FP	Rpn11 inh	SENP1 inh	CSN deneddyl inh	CSN deneddyl val	MMP2 cntr CSN	Thrombin cntr
Cc1ccc(C2=NN(S(=O)(=O)c3ccccc3)C(c3ccccc3O)C2)cc1 (stereo not given)	/	26.4	79.7*	/	-38.0	60.7*	56.8*	0.4	55.7*
CSCc1ccc(C(=O)OCc2nc3ccccc3s2)o1	/	10.3	3.9	6.1	-12.3	0.1	/	/	/
CCOC(=O)c1cc(-c2ccccc2)sc1NC(=O)C(C)C	-0.3	-2.8	-3.2	-9.2	1.4	3.4	/	/	/
N#Cc1c(SCC(=O)Nc2nc3ccccc3s2)sc2c(O)cc(=O)[nH]c12	/	-29.8	-24.0	17.7	-37.0	40.0*	77.3*	11.4	11.3
O=C1NC(=S)S/C1=C/c1ccc(OC(=O)c2ccco2)cc1	16.8	0.0	43.9*	/	25.1	40.9*	69.1*	19.2*	36.4*
O=C(c1ccco1)N1CCN(c2ncnc3sc4c(c23)CCC4)CC1	-2.9	22.4	-0.1	5.9	-0.3	5.7	/	/	/
CCOc1cc(/C=C2/SC(=S)NC2=O)ccc1OC(=O)c1ccco1	5.3	6.1	23.9	21.7	74.8*	58.4*	76.8*	15.3*	3.1
O=C1CCCCC(=O)[C@H](O)C[C@H](c2ccccc2)O1	/	/	-2.8	/	0.4	2.6	/	/	/
CC1N(C)c2cc(NC(=O)c3ccco3)c(P(=O)(Nc3ccc([N+](=O)[O-])cc3)N3CCOCC3)cc2C1(C)C (stereo not given)	3.1	0.1	-0.2	11.5	1.0	11.1	/	/	/
CCCCCCCCCCCCCCCC[n+]1cccc2ccccc21	-2.1	51.4*	20.7	78.2*	2.1	35.5*	65.1*	17.2*	-38.9
COc1cc2c(C#N)c(N3CCCC3)nc(N)c2c(N)n1	1.9	36.3	25.6	2.4	-28.6	35.0*!	67.5*	-45.1*	-40.9
O=C(COC(=O)CCc1ccccc1)Nc1ccc(F)cc1Cl	-2.7	-17.0	-3.2	-2.3	3.6	1.9	/	/	/
CC(C)CC(=NNC(=O)c1ccncc1)c1cc(Cl)ccc1O	/	4.1	97.7	/	-31.7	62.8*	71.4*	-51.4*	46.4*
COc1ccccc1/C=c1\sc2nc(-c3ccco3)nn2c1=O	13.1	8.0	-12.9	14.7	-0.3	38.0*	86.3*	4.0	5.6
C=CCOc1ccc(Br)cc1/C=C1/SC(=Nc2ccc(C(=O)O)cc2)NC1=O	/	-7.3	-2.5	6.8	-18.7	35.7*	97.3*	6.8	4.2
O=[N+]([O-])c1cc(F)cc(F)c1Nc1ccc(F)cc1	/	5.3	0.8	12.0	2.9	0.4	/	/	/
O=C(CCc1c[nH]c2ccccc12)N1CCN(S(=O)(=O)c2ccc([N+](=O)[O-])cc2)CC1	/	/	-0.2	-5.6	1.8	-0.9	/	/	/
CCCCn1c(NC(=O)c2ccc(Br)o2)c(S(=O)(=O)c2ccccc2)c2nc3ccccc3nc21	4.2	2.0	-2.8	8.7	-28.6	48.3*	101.2*	-1.1	-20.8
CCOC1=C/C(=C/c2c(N)n3oc(C)cc3nc2=O)C=CC1=O	12.4	/	/	/	/	/	/	/	/
CCOC(=O)/C(=C/c1ccc(N2CCC(c3ccccc3)=N2)cc1)C(C)=O	/	-2.8	29.2	/	-25.8	39.6*	189.3*	-71.1*	-31.7
O=C(O/N=C1\CCCc2ccccc21)C1CC1	-0.8	0.6	3.1	-2.2	3.3	-4.3	/	/	/
O=C1C(=O)c2ccc(-c3ccccc3)cc2-c2ccccc21	2.1	-24.6	1.3	-2.0	0.2	56.9*	49.7	6.6	-16.6
CC1(C(=O)NCc2ccc3c(c2)OCO3)CCN1C(=O)CCc1ccc(Cl)cc1Cl (stereo not given)	/	/	3.5	0.5	0.7	3.9	/	/	/
Cc1noc(C)c1-c1ccc(C(=O)NC2CCCCC2)c2occc12	/	/	1.2	-2.2	-2.0	5.2	/	/	/
COC1=C/C(=C/c2c(N)n3nc(-c4ccc(C)cc4)sc3nc2=O)C=CC1=O	/	27.9	59.5*	/	-27.6	78.2*	/	5.8	75.5*
SMILES	TPT1 inh	ATG4B inh	HNF4A DNA FP	Rpn11 inh	SENP1 inh	CSN deneddyl inh	CSN deneddyl val	MMP2 cntr CSN	Thrombin cntr
Cc1cc(NC(=O)c2cncc(Br)c2)ccc1NC(=O)c1cc2ccccc2o1	0.2	2.9	22.2	22.7	-2.0	59.8*	9.7	15.8*	-10.9
C(=C\c1ccccc1)/CSc1nnc(-c2ccncc2)n1Cc1ccco1	9.2	-5.2	2.8	-3.4	-12.7	8.2	/	/	/
CN(C)c1ccc(/C=C2/C[N+](C)(C)C/C(=C/c3ccc(N(C)C)cc3)C2=O)cc1	/	16.2	19.4	/	-27.8	93.8*	3.1	-40.7*	113.6*
O=C(Nc1cccc(-c2nc3ccccc3[nH]2)c1)c1cccc(NC(=O)c2ccco2)c1	0.5	-8.1	16.8	3.9	0.2	57.0*	25.2	8.8	-9.1
CCN(CC)c1ccc(/C=C2\SC(N)=NC2=O)cc1	/	4.5	126.0	/	-25.2	68.3*	131.2*	-33.1*	77.7*
COc1cccc(/C=N/Nc2nnc(C)n2N)c1O	-0.7	-1.5	-0.9	-8.7	-1.4	53.8*	107.0*	7.8	-6.7
COC(=O)c1ccc2c(c1)C(C)(C)C(/C=C/c1ccc(O)cc1)=[N+]2C	19.7	2.7	41.4*	/	-0.4	47.6*	61.8*	-16.9	35.1*
